Columns and labels:
hNPT4 = target: T1, hNPT4 (Homo sapiens, UniProt O00476); assay: hNPT4 expressing oocytes, [14C]UA uptake inhibition; format: cell-based; details: for [14C]UA uptake inhibition via hNPT4, inhibitor outside: inhibitor in uptake solution
T1 sequence (O00476 1-498 isoform O00476-2): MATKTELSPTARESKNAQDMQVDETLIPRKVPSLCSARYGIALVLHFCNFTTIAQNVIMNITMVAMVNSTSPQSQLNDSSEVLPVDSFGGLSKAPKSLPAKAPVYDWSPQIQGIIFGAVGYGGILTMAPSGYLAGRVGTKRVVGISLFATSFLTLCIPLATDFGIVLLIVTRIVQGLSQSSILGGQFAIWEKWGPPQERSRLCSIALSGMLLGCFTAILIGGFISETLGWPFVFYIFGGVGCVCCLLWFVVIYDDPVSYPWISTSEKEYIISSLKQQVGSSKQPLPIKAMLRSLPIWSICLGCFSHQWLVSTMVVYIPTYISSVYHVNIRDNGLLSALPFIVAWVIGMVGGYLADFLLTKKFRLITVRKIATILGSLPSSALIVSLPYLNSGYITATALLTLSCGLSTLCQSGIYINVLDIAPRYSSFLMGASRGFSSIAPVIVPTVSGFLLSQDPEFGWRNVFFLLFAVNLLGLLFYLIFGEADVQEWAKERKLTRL
In short: (§1)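 Xenopus oocytes were injected with 25 ng cRNA for hNPT4 or hOAT10 and held 2–3 days at 18 ± 2 °C. [14C]uric acid uptake was measured at room temperature in ND96. Inhibitor was either added to the uptake solution (outside) or injected into the oocyte (46 nL, inside); injected oocytes were washed and then incubated 60 min with substrate. Uptake was stopped with ice-cold washes, oocytes were SDS-solubilised and counted by scintillation, and results are mean ± S.D.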

hOAT3 = target: T2, hOAT3 (Homo sapiens, UniProt Q8TCC7); assay: hOAT3 expressing oocytes, [14C]UA uptake inhibition; format: cell-based; details: inhibitor injected inside the oocyte
T2 sequence (Q8TCC7 1-542): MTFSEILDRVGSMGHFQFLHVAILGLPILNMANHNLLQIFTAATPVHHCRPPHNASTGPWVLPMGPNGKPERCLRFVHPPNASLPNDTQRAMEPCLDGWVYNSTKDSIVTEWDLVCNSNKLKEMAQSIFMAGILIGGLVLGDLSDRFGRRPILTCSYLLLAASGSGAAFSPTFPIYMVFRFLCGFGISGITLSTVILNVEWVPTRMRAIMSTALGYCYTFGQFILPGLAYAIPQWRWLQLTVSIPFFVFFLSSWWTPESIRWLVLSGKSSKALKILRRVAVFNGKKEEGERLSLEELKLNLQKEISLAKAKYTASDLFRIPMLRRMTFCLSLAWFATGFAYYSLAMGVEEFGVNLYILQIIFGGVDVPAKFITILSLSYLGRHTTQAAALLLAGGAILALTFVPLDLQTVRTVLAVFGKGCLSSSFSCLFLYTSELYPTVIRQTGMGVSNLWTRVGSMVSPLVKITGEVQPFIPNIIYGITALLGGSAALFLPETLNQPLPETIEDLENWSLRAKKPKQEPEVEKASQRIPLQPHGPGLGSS

hOAT1 = target: T3, hOAT1 (Homo sapiens, UniProt Q4U2R8); assay: hOAT1 expressing oocytes, [14C]UA uptake inhibition; format: cell-based; details: inhibitor injected inside the oocyte
T3 sequence (Q4U2R8 1-563): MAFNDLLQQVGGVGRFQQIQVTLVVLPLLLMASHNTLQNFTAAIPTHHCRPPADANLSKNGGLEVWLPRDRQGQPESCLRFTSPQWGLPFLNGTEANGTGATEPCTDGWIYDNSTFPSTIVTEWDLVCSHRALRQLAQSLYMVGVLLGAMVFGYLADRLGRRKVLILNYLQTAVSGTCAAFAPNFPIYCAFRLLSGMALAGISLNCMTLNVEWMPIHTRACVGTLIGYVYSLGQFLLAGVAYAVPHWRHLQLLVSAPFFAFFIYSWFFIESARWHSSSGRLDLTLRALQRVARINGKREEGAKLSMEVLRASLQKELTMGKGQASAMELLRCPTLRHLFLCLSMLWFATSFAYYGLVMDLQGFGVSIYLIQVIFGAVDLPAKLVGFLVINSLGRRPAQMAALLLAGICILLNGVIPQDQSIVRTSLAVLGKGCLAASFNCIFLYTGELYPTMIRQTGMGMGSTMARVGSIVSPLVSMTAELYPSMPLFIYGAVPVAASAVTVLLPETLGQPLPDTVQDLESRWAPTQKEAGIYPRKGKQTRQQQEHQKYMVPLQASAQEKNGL

hURAT1 = target: T4, hURAT1 (Homo sapiens, UniProt Q96S37); assay: hURAT1 expressing oocytes, [14C]UA uptake inhibition; format: cell-based
T4 sequence (Q96S37 1-553): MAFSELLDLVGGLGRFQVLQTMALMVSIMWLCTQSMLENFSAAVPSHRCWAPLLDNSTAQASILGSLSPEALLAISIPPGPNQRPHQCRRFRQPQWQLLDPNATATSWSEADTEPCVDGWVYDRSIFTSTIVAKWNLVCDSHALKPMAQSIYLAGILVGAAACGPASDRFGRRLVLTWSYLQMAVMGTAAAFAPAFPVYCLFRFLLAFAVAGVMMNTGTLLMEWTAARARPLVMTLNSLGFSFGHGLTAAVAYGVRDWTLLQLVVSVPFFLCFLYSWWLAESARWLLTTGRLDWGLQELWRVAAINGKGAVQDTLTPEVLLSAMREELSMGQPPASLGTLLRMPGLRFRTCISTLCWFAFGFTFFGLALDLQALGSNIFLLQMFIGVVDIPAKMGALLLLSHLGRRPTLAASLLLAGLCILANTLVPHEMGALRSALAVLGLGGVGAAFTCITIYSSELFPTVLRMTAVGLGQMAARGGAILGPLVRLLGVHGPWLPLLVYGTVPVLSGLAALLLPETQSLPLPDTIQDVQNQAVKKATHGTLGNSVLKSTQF

hOAT10 = hOAT10 (Homo sapiens, UniProt Q9Y226); assay: hOAT10 expressing oocytes, [14C]UA uptake inhibition; format: cell-based; details: for [14C]UA uptake inhibition via hOAT10, inhibitor inside: inhibitor injected inside the oocyte
In short: as §1

OATP-1B1 = target: T5, OATP-1B1 (Homo sapiens, UniProt Q9Y6L6); assay: OATP-1B1 expressing oocytes, [3H]estrone sulfate uptake inhibition; format: cell-based; details: OATP-1B1 IC50, substrate [3H]estrone sulfate, value in nM
T5 sequence (Q9Y6L6 1-691): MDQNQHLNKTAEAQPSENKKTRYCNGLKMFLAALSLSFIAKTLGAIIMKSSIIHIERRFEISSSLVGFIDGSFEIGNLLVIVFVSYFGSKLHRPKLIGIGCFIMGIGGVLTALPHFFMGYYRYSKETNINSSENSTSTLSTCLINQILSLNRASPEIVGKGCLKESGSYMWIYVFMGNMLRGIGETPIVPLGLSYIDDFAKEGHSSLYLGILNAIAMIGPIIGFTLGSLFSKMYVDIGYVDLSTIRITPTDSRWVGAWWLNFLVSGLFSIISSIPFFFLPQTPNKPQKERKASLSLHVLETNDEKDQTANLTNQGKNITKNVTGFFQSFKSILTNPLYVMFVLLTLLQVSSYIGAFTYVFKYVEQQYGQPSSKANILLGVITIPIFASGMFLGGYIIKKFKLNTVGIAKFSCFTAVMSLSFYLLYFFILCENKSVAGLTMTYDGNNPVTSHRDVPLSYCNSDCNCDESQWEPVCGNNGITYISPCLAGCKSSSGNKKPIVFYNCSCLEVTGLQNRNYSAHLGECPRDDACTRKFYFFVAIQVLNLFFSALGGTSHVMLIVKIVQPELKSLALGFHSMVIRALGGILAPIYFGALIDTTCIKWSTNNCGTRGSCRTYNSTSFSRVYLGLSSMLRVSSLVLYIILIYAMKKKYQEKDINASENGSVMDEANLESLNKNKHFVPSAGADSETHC
In short: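 Xenopus laevis oocytes were defolliculated with collagenase, and stage IV–V oocytes were injected with 25 ng capped cRNA. They were kept 2–3 days at 18 ± 2 °C in ND96, pH 7.4. Uptake ran at room temperature in ND96 with test compound, using [3H]estrone sulfate for OATP1B1 and 2B1 and [3H]estradiol-17β-glucuronide for OATP1B3. Oocytes were washed in ice-cold ND96, solubilised in 5% SDS and counted by scintillation, with control-oocyte uptake subtracted.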

[1] = Rat pharmacokinetic study; format: in vivo; details: male, Sprague-Dawley, whole blood
In short: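 Adult male Sprague-Dawley rats (286 ± 12 g) were fasted 12–15 hr, n=5 per route. IV dosing was a bolus of about 300 µL over 30 sec into the orbital sinus under isoflurane, from aqueous 10% DMSO solution. Oral dosing was a CMC-formulated capsule, 19.6 mg/kg, followed by 500 µL water. Tail-vein blood was collected into K2EDTA from 0.083 to 24 hr (iv) or 0.5 to 30 hr (oral). Test compound was extracted with internal standard and quantified by LC/MS-MS (ESI−) against blood standard curves; LOQ 1.08 ng/mL.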

hOAT10, sequence (Q9Y226 whole entry): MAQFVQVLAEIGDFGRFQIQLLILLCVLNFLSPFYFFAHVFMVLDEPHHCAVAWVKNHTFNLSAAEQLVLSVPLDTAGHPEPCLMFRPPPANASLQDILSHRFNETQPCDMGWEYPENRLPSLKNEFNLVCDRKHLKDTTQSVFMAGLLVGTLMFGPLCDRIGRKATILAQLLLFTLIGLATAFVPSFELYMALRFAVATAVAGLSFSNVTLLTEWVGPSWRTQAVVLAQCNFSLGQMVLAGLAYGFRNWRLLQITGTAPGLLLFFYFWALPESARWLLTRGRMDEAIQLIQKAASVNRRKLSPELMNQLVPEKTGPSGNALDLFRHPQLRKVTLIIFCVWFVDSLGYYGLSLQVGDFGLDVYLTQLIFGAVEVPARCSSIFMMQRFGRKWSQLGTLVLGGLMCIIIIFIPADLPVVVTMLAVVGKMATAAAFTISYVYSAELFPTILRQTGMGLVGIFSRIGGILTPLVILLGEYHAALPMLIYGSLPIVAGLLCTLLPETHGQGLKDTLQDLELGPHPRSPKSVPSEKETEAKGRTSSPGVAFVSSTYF

Row | [14C]UA uptake inhibition via hNPT4, inhibitor outside (hNPT4) | [14C]UA uptake inhibition via hNPT4, inhibitor inside (hNPT4; inhibitor injected inside the oocyte) | [14C]UA uptake inhibition via hOAT3, inhibitor inside (hOAT3) | [14C]UA uptake inhibition via hOAT1, inhibitor inside (hOAT1) | Effect on Vmax for [14C]UA uptake (hURAT1; 0.1 µM benzbromarone, 0.3 µM 6-hydroxy benzbromarone in uptake solution) | [14C]UA uptake inhibition via hURAT1, inhibitor inside (hURAT1; inhibitor injected inside the oocyte, [14C]UA 10 µM) | 14C-uric acid transport via hOAT10, inhibitor outside (hOAT10; inhibitor in incubation media) | [14C]UA uptake inhibition via hOAT10, inhibitor outside (hOAT10; inhibitor in uptake solution) | [14C]UA uptake inhibition via hOAT10, inhibitor inside (hOAT10) | IC50 (OATP-1B1) | AUC(0-t) ([1]; iv, 0.43 mg/kg) | half-life ([1]; iv, 0.43 mg/kg, T1/2, rat, iv orbital sinus dosing 0.43 mg/Kg) | AUC(0-t) ([1]; po, 19.6 mg/kg) | Cmax ([1]; po, 19.6 mg/kg) | Tmax ([1]; po, 19.6 mg/kg) | Compound | [14C]UA uptake inhibition via hOAT10, inhibitor inside (hOAT10; listed as benzbromarone)
1 | dose-dependent inhibition | moderate inhibition | profound inhibition | – | – | – | – | – | – | – | – | – | – | – | – | CCCN(CCC)S(=O)(=O)c1ccc(C(=O)O)cc1 [Compound 1, probenecid] | –
2 | dose-dependent inhibition | – | not readily inhibited | not readily inhibited | reduced | did not produce a profound inhibition | roughly 50 % of control | dose-dependent effect | did not display this effect | – | – | – | – | – | – | CCc1oc2ccccc2c1C(=O)c1cc(Br)c(O)c(Br)c1 [Compound 2, benzbromarone] | did not produce a statistically different uptake as compared to control
3 | – | – | – | – | – | – | – | – | – | 739 nM | 2090 ± 119 ng·h/mL | ~3 h | 60600 ± 7900 ng·h/mL | 6460 to 6470 ng/mL | 2 to 3 h | CCc1oc2cc(F)ccc2c1C(=O)c1cc(Br)c(O)c(Br)c1 [Compound 5, (3,5-dibromo-4-hydroxyphenyl)(2-ethyl-6-fluorobenzofuran-3-yl)methanone] | –
